Source: ChEMBL document CHEMBL4706672 (J Med Chem, 2021)
Active and inactive are the calls of the source. No cut-off for these calls is given here.

What was measured:
[1] = target: Protein cereblon/Carbohydrate sulfotransferase 14 (Homo sapiens) (UniProt Q96SW2+Q8NCH0); test: Protac activity at CRBN/CHST14 in human BxPC-3 cells assessed as CHST14 degradation incubated for 16 hrs by proteomic analysis; type: cell-based
How it was run: (§1)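 TMT 10plex proteomics. […] Samples (75 μg) were reduced with DTT, alkylated with 2-chloroacetamide, acetone-precipitated, trypsin-digested overnight at 37 °C and TMT-labeled for LC-MS/MS relative quantitation.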

[2] = target: Protein cereblon/WD repeat- and FYVE domain-containing protein 4 (Homo sapiens) (UniProt Q96SW2+Q6ZS81); test: Protac activity at CRBN/WDFY4 in human BxPC-3 cells assessed as WDFY4 degradation incubated for 16 hrs by proteomic analysis; type: cell-based
How it was run: (§2)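 BxPC-3 cells exposed 16 h in triplicate (control, PROTAC) or duplicate (other arms); lysed in RIPA at 4 °C, 75 μg protein per sample. Reduced with DTT (1 h, 55 °C), alkylated with 2-chloroacetamide, acetone-precipitated, trypsin-digested overnight at 37 °C, TMT 10plex labelled, relative quantitation by LC-tandem MS.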

[3] = target: Protein cereblon/E3 SUMO-protein ligase NSE2 (Homo sapiens) (UniProt Q96SW2+Q96MF7); test: Protac activity at CRBN/NSMCE2 in human BxPC-3 cells assessed as NSMCE2 degradation incubated for 16 hrs by proteomic analysis; type: cell-based; how it was run: as §1
[4] = test system: BXPC-3; test: Reduction in NQO1 expression in human BxPC-3 cells at 2 to 6 uM incubated for 16 hrs in presence of protein synthesis inhibitor cycloheximide by western blot analysis; conditions: dose 2-6 µM
[5] = target: Protein cereblon/Agrin (Homo sapiens) (UniProt Q96SW2+O00468); test: Protac activity at CRBN/Agrin in human BxPC-3 cells assessed as Agrin degradation incubated for 16 hrs by proteomic analysis; type: cell-based; how it was run: as §1
[6] = target: Protein cereblon/Apoptosis-stimulating of p53 protein 2 (Homo sapiens) (UniProt Q96SW2+Q13625); test: Protac activity at CRBN/TP53BP2 in human BxPC-3 cells assessed as TP53BP2 degradation incubated for 16 hrs by proteomic analysis; type: cell-based; how it was run: as §2
[7] = target: Protein cereblon/Ubiquitin-conjugating enzyme E2 T (Homo sapiens) (UniProt Q96SW2+Q9NPD8); test: Protac activity at CRBN/UBE2T in human BxPC-3 cells assessed as UBE2T degradation incubated for 16 hrs by proteomic analysis; type: cell-based; how it was run: as §2
[8] = Upregulation of ZNF430 protein levels human BxPC-3 cells incubated for 16 hrs by proteomic analysis; type: functional
How it was run: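 BxPC-3 cells exposed to compound (2 μM) or DMSO control for 16 h, then lysed in RIPA buffer at 4 °C. Protein quantified by BCA; 75 μg per sample. TMT 10plex labeling: DTT reduction (1 h, 55 °C), 2-chloroacetamide alkylation (30 min, RT), acetone precipitation, overnight trypsin digestion at 37 °C, then LC-tandem MS relative quantitation. Control and treated samples run in triplicate.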

[9] = target: Protein cereblon/Small EDRK-rich factor 2 (Homo sapiens) (UniProt Q96SW2+P84101); test: Protac activity at CRBN/SERF2 in human BxPC-3 cells assessed as SERF2 degradation incubated for 16 hrs by proteomic analysis; type: cell-based; how it was run: as §1
[10] = target: Protein cereblon/Anamorsin (Homo sapiens) (UniProt Q96SW2+Q6FI81); test: Protac activity at CRBN/CIAPIN1 in human BxPC-3 cells assessed as CIAPIN1 degradation incubated for 16 hrs by proteomic analysis; type: cell-based; how it was run: as §1
[11] = Upregulation of EPHB3 protein levels in human BxPC-3 cells incubated for 16 hrs by proteomic analysis; type: functional; how it was run: as §2
[12] = target: Protein cereblon/Kunitz-type protease inhibitor 1 (Homo sapiens) (UniProt Q96SW2+O43278); test: Protac activity at CRBN/SPINT1 in human BxPC-3 cells assessed as SPINT1 degradation incubated for 16 hrs by proteomic analysis; type: cell-based; how it was run: as §1
[13] = target: Signal transducer and activator of transcription 3 (Homo sapiens) (UniProt P40763); test: Inhibition of STAT3 phosphorylation in human MIA PaCa-2 cells at 0.5 to 1 uM after 16 hrs by western blot analysis; type: cell-based; conditions: dose 0.5-1 µM
Sequence of Signal transducer and activator of transcription 3 (Homo sapiens) (P40763 whole entry): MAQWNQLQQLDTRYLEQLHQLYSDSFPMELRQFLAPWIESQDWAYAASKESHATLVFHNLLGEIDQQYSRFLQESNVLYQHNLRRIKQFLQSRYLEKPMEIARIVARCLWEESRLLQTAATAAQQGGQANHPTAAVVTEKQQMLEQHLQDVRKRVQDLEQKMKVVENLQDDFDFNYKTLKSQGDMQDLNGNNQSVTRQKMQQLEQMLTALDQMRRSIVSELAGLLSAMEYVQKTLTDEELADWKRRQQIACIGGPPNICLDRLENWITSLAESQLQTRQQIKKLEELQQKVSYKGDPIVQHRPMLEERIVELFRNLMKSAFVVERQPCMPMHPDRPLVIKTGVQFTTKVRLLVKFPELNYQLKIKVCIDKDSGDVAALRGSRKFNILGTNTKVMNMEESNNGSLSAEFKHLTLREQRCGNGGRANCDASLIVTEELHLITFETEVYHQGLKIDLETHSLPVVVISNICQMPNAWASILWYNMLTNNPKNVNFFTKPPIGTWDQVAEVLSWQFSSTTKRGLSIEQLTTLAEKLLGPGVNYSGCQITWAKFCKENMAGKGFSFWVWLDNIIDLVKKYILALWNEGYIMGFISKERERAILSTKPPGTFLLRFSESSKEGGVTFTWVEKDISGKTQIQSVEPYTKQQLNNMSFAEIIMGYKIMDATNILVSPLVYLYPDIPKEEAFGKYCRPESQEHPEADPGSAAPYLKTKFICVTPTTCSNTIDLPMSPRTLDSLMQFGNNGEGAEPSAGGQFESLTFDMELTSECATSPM
How it was run: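 Cells were seeded in 6-well plates (BxPC-3 500 × 10^3, MIA PaCa-2 200 × 10^3 cells/well) and exposed to compound for 16 h. Lysis was at 4 °C by sonication in Tris/NaCl/Triton/SDS buffer, pH 7.4, with protease and phosphatase inhibitors. Lysates were run on SDS-PAGE, transferred to PVDF and probed for STAT3, pSTAT3 and NQO1 with GAPDH as loading control. Immunoblots were imaged on an Odyssey system.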

[14] = target: Protein cereblon/Signal transducer and activator of transcription 3 (Homo sapiens, UniProt P40763+Q96SW2); test: Protac activity at CRBN/STAT3 in human BxPC-3 cells assessed as decrease in STAT3 expression level at 2 to 6 uM incubated for 12 hrs in presence of proteasome inhibitor MG132 by western blot analysis; type: cell-based; conditions: dose 2-6 µM
How it was run: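 Immunoblot of BxPC-3 cells given a 2 h pretreatment with MG132 at 10 μM, then test agent for 12 h. Cell lysis, BCA assay, SDS-PAGE/PVDF, probed for STAT3, pSTAT3 and NQO1 with GAPDH as reference.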

[15] = target: T1, Protein cereblon/E3 ubiquitin-protein ligase ZFP91 (Homo sapiens, UniProt Q96SW2+Q96JP5); test: Protac activity at CRBN/ZFP91 in human BxPC-3 cells assessed as ZFP91 degradation incubated for 16 hrs by proteomic analysis; type: cell-based; how it was run: as §2
T1 sequence (Q96JP5 2-570 partner limits assumed): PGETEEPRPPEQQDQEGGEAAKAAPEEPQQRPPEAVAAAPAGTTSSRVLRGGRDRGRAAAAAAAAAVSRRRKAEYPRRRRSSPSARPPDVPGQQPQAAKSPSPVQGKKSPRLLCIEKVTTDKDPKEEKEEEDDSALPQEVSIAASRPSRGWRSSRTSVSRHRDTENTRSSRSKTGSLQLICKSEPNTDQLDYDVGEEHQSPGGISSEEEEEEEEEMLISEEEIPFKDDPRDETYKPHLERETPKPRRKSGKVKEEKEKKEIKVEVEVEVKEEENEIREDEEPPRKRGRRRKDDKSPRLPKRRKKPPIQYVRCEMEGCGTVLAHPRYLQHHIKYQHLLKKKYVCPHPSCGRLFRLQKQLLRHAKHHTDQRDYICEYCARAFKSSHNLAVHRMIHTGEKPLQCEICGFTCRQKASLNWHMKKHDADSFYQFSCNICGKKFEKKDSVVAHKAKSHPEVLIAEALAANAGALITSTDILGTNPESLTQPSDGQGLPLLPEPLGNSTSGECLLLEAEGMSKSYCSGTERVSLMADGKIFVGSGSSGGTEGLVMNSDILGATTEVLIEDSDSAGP
T1 sequence (Q96SW2 whole entry): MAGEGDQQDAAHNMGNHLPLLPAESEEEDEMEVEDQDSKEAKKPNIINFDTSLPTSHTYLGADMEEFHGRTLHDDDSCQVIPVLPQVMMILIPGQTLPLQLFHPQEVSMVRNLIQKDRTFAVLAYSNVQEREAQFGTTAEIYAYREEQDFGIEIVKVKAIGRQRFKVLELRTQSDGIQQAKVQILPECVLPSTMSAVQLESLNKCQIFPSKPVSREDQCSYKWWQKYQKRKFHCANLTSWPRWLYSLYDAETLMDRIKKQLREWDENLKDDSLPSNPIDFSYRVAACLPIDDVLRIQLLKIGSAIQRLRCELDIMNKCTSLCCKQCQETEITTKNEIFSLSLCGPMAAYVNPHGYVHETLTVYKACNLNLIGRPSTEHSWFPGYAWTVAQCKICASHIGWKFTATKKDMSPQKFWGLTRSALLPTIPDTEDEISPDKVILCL

[16] = Upregulation of ABCB6 protein levels in human BxPC-3 cells incubated for 16 hrs by proteomic analysis; type: functional; how it was run: as §2
[17] = target: T1, Protein cereblon/E3 ubiquitin-protein ligase ZFP91; test: Protac activity at CRBN/ZFP91 in human BxPC-3 cells assessed as induction of ZF91 degradation incubated for 4 hrs by western blot analysis; type: cell-based
How it was run: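 BxPC-3 cells treated for 4, 16 or 24 h across a concentration series. ZFP91 immunoblotted against GAPDH; bands quantified by densitometry, DC50 calculated from dose-response curves of the densitometry.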

[18] = Upregulation of ECM1 protein levels in human BxPC-3 cells incubated for 16 hrs by proteomic analysis; type: functional; how it was run: as §2
[19] = target: Protein cereblon/Protein LTV1 homolog (Homo sapiens) (UniProt Q96SW2+Q96GA3); test: Protac activity at CRBN/LTV1 in human BxPC-3 cells assessed as LTV1 degradation incubated for 16 hrs by proteomic analysis; type: cell-based; how it was run: as §1
Sequence of Protein cereblon/Protein LTV1 homolog (Homo sapiens) (Q96GA3 whole entry, looked up): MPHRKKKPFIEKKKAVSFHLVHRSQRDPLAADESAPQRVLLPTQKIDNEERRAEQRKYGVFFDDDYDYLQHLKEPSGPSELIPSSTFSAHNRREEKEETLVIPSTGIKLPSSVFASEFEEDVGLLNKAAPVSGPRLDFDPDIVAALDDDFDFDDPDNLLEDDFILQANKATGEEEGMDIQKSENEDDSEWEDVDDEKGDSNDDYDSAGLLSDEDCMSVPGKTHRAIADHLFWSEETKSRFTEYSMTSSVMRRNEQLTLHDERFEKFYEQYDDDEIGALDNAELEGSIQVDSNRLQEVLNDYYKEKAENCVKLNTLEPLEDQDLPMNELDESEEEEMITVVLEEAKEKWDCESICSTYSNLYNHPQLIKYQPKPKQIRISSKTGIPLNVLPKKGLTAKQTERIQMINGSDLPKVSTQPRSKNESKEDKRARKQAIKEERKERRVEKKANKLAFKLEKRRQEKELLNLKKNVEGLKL
Sequence of Protein cereblon/Protein LTV1 homolog (Homo sapiens) (Q96SW2 whole entry, looked up): as the sequence (Q96SW2 whole entry) above

[20] = target: Protein cereblon/DNA polymerase delta subunit 4 (Homo sapiens) (UniProt Q9HCU8+Q96SW2); test: Protac activity at CRBN/POLD4 in human BxPC-3 cells assessed as POLD4 degradation incubated for 16 hrs by proteomic analysis; type: cell-based; how it was run: as §1
[21] = target: Protein cereblon/Transmembrane protease serine 4 (Homo sapiens) (UniProt Q9NRS4+Q96SW2); test: Protac activity at CRBN/TMPRSS4 in human BxPC-3 cells assessed as TMPRSS4 degradation incubated for 16 hrs by proteomic analysis; type: cell-based; how it was run: as §2
[22] = target: Protein cereblon/Cold shock domain-containing protein E1 (Homo sapiens) (UniProt Q96SW2+O75534); test: Protac activity at CRBN/CSDE1 in human BxPC-3 cells assessed as CSDE1 degradation incubated for 16 hrs by proteomic analysis; type: cell-based; how it was run: as §1
Sequence of Protein cereblon/Cold shock domain-containing protein E1 (Homo sapiens) (O75534 whole entry, looked up, the tested form may be a part): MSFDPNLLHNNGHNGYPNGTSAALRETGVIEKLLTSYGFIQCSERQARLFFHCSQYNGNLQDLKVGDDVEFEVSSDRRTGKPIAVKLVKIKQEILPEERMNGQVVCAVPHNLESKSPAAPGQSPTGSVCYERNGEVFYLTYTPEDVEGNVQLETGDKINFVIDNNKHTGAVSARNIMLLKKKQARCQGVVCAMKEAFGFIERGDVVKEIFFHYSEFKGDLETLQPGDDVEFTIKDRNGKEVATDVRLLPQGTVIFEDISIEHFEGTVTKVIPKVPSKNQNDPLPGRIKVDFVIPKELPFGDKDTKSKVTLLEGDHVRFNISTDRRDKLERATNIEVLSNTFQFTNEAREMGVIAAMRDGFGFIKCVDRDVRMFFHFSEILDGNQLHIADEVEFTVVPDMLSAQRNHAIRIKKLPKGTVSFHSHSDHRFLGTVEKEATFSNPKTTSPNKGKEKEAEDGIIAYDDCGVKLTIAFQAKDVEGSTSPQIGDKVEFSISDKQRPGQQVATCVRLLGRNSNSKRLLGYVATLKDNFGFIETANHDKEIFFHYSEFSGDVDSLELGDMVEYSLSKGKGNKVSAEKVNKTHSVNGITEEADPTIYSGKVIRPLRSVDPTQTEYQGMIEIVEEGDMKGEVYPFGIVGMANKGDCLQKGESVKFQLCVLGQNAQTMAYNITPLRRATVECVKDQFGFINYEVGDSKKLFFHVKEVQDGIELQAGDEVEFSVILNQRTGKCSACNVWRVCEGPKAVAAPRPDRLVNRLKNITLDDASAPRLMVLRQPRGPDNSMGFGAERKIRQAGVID
Sequence of Protein cereblon/Cold shock domain-containing protein E1 (Homo sapiens) (Q96SW2 whole entry, looked up, the tested form may be a part): as the sequence (Q96SW2 whole entry) above

Sequence of Protein cereblon/Carbohydrate sulfotransferase 14 (Homo sapiens) (Q8NCH0 whole entry, looked up): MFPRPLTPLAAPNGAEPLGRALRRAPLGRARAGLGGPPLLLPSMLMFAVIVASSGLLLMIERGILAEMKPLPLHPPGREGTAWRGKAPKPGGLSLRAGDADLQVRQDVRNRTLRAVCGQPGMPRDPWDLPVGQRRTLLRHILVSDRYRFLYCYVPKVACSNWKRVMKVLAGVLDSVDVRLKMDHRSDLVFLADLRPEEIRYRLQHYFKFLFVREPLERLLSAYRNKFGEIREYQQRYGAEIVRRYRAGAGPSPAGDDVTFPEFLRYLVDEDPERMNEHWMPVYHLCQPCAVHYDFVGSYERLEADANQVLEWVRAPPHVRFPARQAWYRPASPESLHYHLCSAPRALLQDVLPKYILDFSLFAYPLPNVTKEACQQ
Sequence of Protein cereblon/Carbohydrate sulfotransferase 14 (Homo sapiens) (Q96SW2 whole entry, looked up): as the sequence (Q96SW2 whole entry) above

log2FC [1]: -0.64
log2FC [2]: -0.78
log2FC [3]: -0.63
log2FC [5]: -0.68
log2FC [6]: -1.02
log2FC [7]: -0.66
log2FC [9]: -0.61
log2FC [10]: -0.59
log2FC [12]: -0.85
inhibition [13]: inactive
Activity [14]: Active
log2FC [15]: -0.62
Activity [17]: inactive
log2FC [19]: -0.69
log2FC [20]: -0.61
log2FC [21]: -1.27
log2FC [22]: -0.75
Structure (SMILES): O=C1CCC(N2C(=O)c3cccc(NCCCCCC4CCN(CCNC(=O)c5cc6c(o5)C(=O)c5ccccc5C6=O)CC4)c3C2=O)C(=O)N1 (configuration not stated)
Activity [4]: inactive
log2FC [8]: 0.77
log2FC [11]: 0.65
log2FC [16]: 0.68
log2FC [18]: 0.76
